# Results collected from several papers.
# Each line is one published result; the experiments were not run side by side.
# Matrix: plasma
Compound,species,route,dose,setting,AUC(0-t)
COc1nc(-c2cc(C)c(N[C@@H](C)c3cc(F)cc(F)c3)nn2)ccc1-n1cnc(C)c1,male Sprague-Dawley rat,intravenous,1 mg/kg,single dose,6350 ng·h/mL
C=CC(=O)N1CC2CC(n3nc(-c4ccc(C(=O)Nc5ccccn5)cc4)c4c(N)ncnc43)CC2C1 (centres unmarked),male Wistar rat,oral,100 mg/kg,,13200 ng·h/mL
O=C(Nc1cc(F)c(F)c(F)c1)c1ccc(F)c(S(=O)(=O)NCc2cccc(B(O)O)c2)c1,male Sprague-Dawley rat,intravenous,2 mg/kg,,242 ng·h/mL
COc1ccc(C(C)=O)c(O)c1,male Sprague-Dawley rat,oral,100 mg/kg,,33600 ng·h/mL
Cc1nc(-c2cnc(NC(C)C)n(C)c2=O)ccc1Oc1ccnc(-c2cnn(C)c2)c1,male Sprague-Dawley rat,intravenous,1 mg/kg,,21500 ng·h/mL
C[C@H](Nc1ncnc2[nH]cnc12)c1cc2cccc(Cl)c2c(=O)n1-c1ccccc1,male Wistar rat,oral,25 mg/kg,single dose,9340 ng·h/mL
N#Cc1ccc(Nc2nc(N)cc(Oc3c(F)cc(-c4ccc(C#N)cc4)cc3F)n2)cc1,Sprague-Dawley rat,oral,5 mg/kg,,74 ng·h/mL
CCc1cc(C(=O)NC)c2nccc(N3CCc4c(cc(Cn5ccnc5)cc4-c4cn(C)nc4C(F)(F)F)C3=O)c2c1,male Sprague-Dawley rat,intravenous,3 mg/kg,,1270 ng·h/mL
COc1ccc2c(Cc3ccccc3F)c3[n+](cc2c1OC)CCc1cc2c(cc1-3)OCO2.[Br-],rat,intravenous,5 mg/kg,,113 ng·h/mL
Cc1c(-c2ccccc2)cccc1N1C(=O)c2cc(CN[C@H](C(=O)O)C(C)O)c(OCc3cccc(C#N)c3)cc2C1=O (some centres unmarked),Sprague-Dawley rat,oral,50 mg/kg,,75 ng·h/mL
CCc1cc(OC)c2nccc(N3CCc4c(cc(Cn5ccnc5)cc4-c4cn(C)nc4C(F)(F)F)C3=O)c2c1,male Sprague-Dawley rat,intravenous,3 mg/kg,,952 ng·h/mL
COc1ccc2c(Cc3ccccc3F)c3n(c(=O)c2c1OC)CCc1cc2c(cc1-3)OCO2,rat,intravenous,5 mg/kg,,22700 ng·h/mL
C#Cc1cccc(Nc2ncnc3cc(OCCOC)c(OCCOC)cc23)c1,male Sprague-Dawley rat,oral,12 mg/kg,single dose,9250 ng·h/mL
CCOC(=O)[C@@]12C[C@@H]1[C@@H](n1ccc3c(NC)nc(C#Cc4ccc(Cl)s4)nc31)[C@H](O)[C@@H]2O,male Sprague-Dawley rat,oral,3 mg/kg,,170 ng·h/mL
